Source: ChEMBL document CHEMBL1789904, “Imaging of Plasmodium liver stages to drive next-generation antimalarial drug discovery” (Science, 2011)

Test system: Plasmodium yoelii
Assay: NOVARTIS: Antimalarial liver stage activity measured as reduction in Plasmodium yoelii schizont area in HepG2-A16-CD81 cells by immuno-fluorescence, and median schizont size at 10uM compound concentration
Assay type: functional, organism-based
Settings: for IC50: Plasmodium yoelii, HepG2-A16-CD81
Outline: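 Host and parasite nuclei stained with Hoechst 33342, parasites with αPyHSP70 antibody; 25 images per well by high-content imaging; median parasite (schizont) area measured by automated image analysis, ~50 schizonts per experiment, two or more independent experiments.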

Structure (SMILES) | Schizont size | IC50
CCCC(=O)N1CCN(c2nc(Cc3ccccc3)c3c(c2C#N)CC(C)(C)OC3)CC1 | 22.44 um | 348 nM
COc1ccc(-c2c(C(F)(F)F)nn(C)c2NC(=O)Nc2ccc(F)cc2F)cc1 | 103.33 um | 3450 nM
CCOC(=O)C1=C(C)NC2=C(C(=O)C(C(=O)OCC)C(c3cccc(OC)c3)C2)C1c1cc(OC)c(OC)c(OC)c1 (configuration not stated) | 109.59 um | 232 nM
CCOC(=O)C1=C(c2ccccc2)N=c2sc(=Cc3cc(C)n(-c4ccc(F)cc4)c3C)c(=O)n2C1c1cccc(OC)c1OC (configuration not stated) | 106.25 um | 2450 nM
CCOC(=O)c1cnc2ccc(OC)cc2c1NCc1cccs1 | 31.63 um | 193 nM
CC(C)(C)OC(=O)N1CCC(c2c(C(=O)Nc3cccc(C(F)(F)F)c3)cnn2-c2ccc(F)cc2F)CC1 |  | 3120 nM
CCOC(=O)c1cn(CC)c2cc(N(C)CCc3ccc(OC)c(OC)c3)c(F)cc2c1=O | 23.69 um | 42.1 nM
CCN1C(=O)N(CC)C(NNC(N)=S)C1NNC(N)=S (configuration not stated) | 103.75 um | 68.6 nM
CCC(/C=C1\Sc2ccc(OC)cc2N1CCCS(=O)(=O)O)=C\c1sc2ccc(OC)cc2[n+]1CCCS(=O)(=O)O | 18.06 um | 11.2 nM
COc1cc(OC)c(NC(=O)C2c3ccccc3C(=O)N(C)C2c2ccc(OC)c(OC)c2)cc1Cl (configuration not stated) | 165.85 um | > 9130 nM
CCCCc1c(C)nc2ccc(Br)cc2c1O | 25.99 um | 64.7 nM
CSc1nnc(-c2cccc([N+](=O)[O-])c2)n1Cc1ccccc1 | 97.38 um | 2510 nM
CN(C)c1oc(-c2ccc(Cl)cc2Cl)nc1[P+](c1ccccc1)(c1ccccc1)c1ccccc1.[I-] | 19.41 um | 129 nM
CC(=O)N1c2ccc(C)cc2C(C)(c2ccccc2)CC1(C)C (configuration not stated) | 105.42 um | 1250 nM
COc1cccc(-c2cncc(-c3cncc(OC)c3)n2)c1 |  | > 10000 nM
Cc1ccc(Nc2nc3c(N)nnc(N)c3nc2Nc2ccc(C)cc2)cc1 | 50.31 um | 488 nM
CCN1C=C(c2ccc(C)cc2)S/C1=C\c1sc2ccccc2[n+]1C | 37.89 um | 4.5 nM
Cc1cn2c3ccccc3n(CCN3CCCC3)c2n1 | 126.09 um | 1070 nM
Cl.Nc1ccc(N2CCCCCC2)cc1 | 77.66 um | 1950 nM
CCCCSCC(O)CN1CCCCC1 (configuration not stated) | 191.22 um | > 10000 nM
CCCC1(CCC)NC(=S)N(c2ccc(C)c(C)c2)N1 | 233.59 um | > 10000 nM
CC[n+]1c(/C=C/C=C2\N(C)c3ccccc3C2(C)C)n(Cc2ccccc2)c2ccccc21 | 13.99 um | 6.76 nM
